These results are taken from ChEMBL document CHEMBL3779876, “Synthesis and biological evaluation of novel 2,3-dihydrochromeno[3,4-d]imidazol-4(1H)-one derivatives as potent anticancer cell proliferation and migration agents” (Eur J Med Chem, 2016).

Experiment [1] in a line: Growth inhibition of human PC3 cells assessed as cell viability after 72 hrs by MTT assay. The format is functional, cell-based. Particulars: PC-3, 72 h. In outline:
(§1)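 Cells were grown in DMEM or RPMI with 10% FBS and 1% penicillin/streptomycin at 37 °C, 5% CO2. They were seeded at 2000–3000 cells, rested 24 h, then exposed to a range of concentrations for 72 h. MTT (5 mg/mL stock) was added for 2–4 h at 37 °C and formazan dissolved in DMSO. A570 was read and IC50 calculated; triplicate wells, three separate experiments.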

A short description of experiment [2]: Growth inhibition of human U87MG cells assessed as cell viability after 72 hrs by MTT assay. Particulars: U-87 MG. The experiment is classed as functional, cell-based, U-87MG ATCC. The method in brief:
as §1

Experiment [3] can be described thus: Growth inhibition of human HCT116 cells assessed as cell viability after 72 hrs by MTT assay. The format is functional, cell-based. Particulars: HCT-116, 72 h. The method in brief:
as §1

pIC50: −log10 of the molar value.

Consider `CC(C)(C#N)c1ccc(-n2c(=O)[nH]c3c(=O)oc4ccc(-c5cccnc5)cc4c32)cc1`, for which the values for the negative-log IC50 (pIC50) in experiment [1] and in experiment [2] were 4.42 and 4.59, respectively.
With `N#CCc1ccc(-n2c(=O)[nH]c3c(=O)oc4ccc(-c5ccncc5)cc4c32)cc1`, the negative logarithm of the IC50 (pIC50) in experiment [3] is 4.43; in experiment [1] it was 4.43; in experiment [2], 4.44.
As for `O=c1oc2ccc(-c3cccnc3)cc2c2c1[nH]c(=O)n2-c1ccccc1`, the pIC50 in experiment [1] and in experiment [2] was < 4.40 throughout.
Regarding `O=c1oc2ccc(-c3ccncc3)cc2c2c1[nH]c(=O)n2-c1ccccc1`, the pIC50 in experiment [2] is 4.41.
On to `CC(C)(C#N)c1ccc(-n2c(=O)[nH]c3c(=O)oc4ccc(-c5ccncc5)cc4c32)cc1`, for which the pIC50 in experiment [1] and in experiment [2] was 4.54 each time.
With `Nc1cccc(-c2ccc3oc(=O)c4[nH]c(=O)n(-c5ccccc5)c4c3c2)c1`, the pIC50 in experiment [1] and in experiment [2] was < 4.40 in each case.
`O=c1oc2ccc(-c3ccc(O)cc3)cc2c2c1[nH]c(=O)n2-c1ccccc1`: the pIC50 in experiment [2] is < 4.40.
Regarding `N#CCc1ccc(-n2c(=O)[nH]c3c(=O)oc4ccc(-c5ccc(O)cc5)cc4c32)cc1`, the results for the pIC50 in experiment [3], in experiment [1] and in experiment [2] were 4.52, 4.51 and 4.53, respectively.
For `N#CCc1ccc(-n2c(=O)[nH]c3c(=O)oc4ccc(-c5cccc(NS(=O)(=O)c6ccc(F)cc6)c5)cc4c32)cc1`, the negative logarithm of the IC50 (pIC50) in experiment [3], in experiment [1] and in experiment [2] was < 4.40 each time.
For the molecule `COc1ccc(-n2c(=O)[nH]c3c(=O)oc4ccc(-c5cnc6ccccc6c5)cc4c32)cc1`, the pIC50 in experiment [3], in experiment [1] and in experiment [2] was < 4.40 throughout.
Turning to `N#CCc1ccc(-n2c(=O)[nH]c3c(=O)oc4ccc(-c5ccccc5)cc4c32)cc1`, the pIC50 was < 4.40 in experiment [3], 4.45 in experiment [1] and 4.50 in experiment [2].
For `N#CCc1ccc(-n2c(=O)[nH]c3c(=O)oc4ccc(-c5cnc6ccccc6c5)cc4c32)cc1` the same measures were 4.55, 4.52 and 4.46.
For `N#CCc1ccc(-n2c(=O)[nH]c3c(=O)oc4ccc(-c5cccnc5)cc4c32)cc1` the same measures were 4.53, < 4.40 and < 4.40.
For `CC(C)(C#N)c1ccc(-n2c(=O)[nH]c3c(=O)oc4ccc(-c5cnc6ccccc6c5)cc4c32)cc1` the same measures were 4.69, 4.70 and 4.48.
Turning to `O=c1oc2ccc(-c3cccc(NS(=O)(=O)c4ccc(F)cc4)c3)cc2c2c1[nH]c(=O)n2-c1ccccc1`, the pIC50 in experiment [3], in experiment [1] and in experiment [2] was < 4.40 throughout.
As to `N#CCc1ccc(-n2c(=O)[nH]c3c(=O)oc4ccc(-c5cccc(N)c5)cc4c32)cc1`, the negative logarithm of the IC50 (pIC50) in experiment [1] was 4.44; in experiment [2], < 4.40.
For the molecule `Cc1ccccc1-c1ccc2oc(=O)c3[nH]c(=O)n(-c4ccccc4)c3c2c1`, the pIC50 in experiment [2] is < 4.40.
Turning to `O=c1oc2ccc(-c3cnc4ccccc4c3)cc2c2c1[nH]c(=O)n2-c1ccccc1`, the negative logarithm of the IC50 (pIC50) is 4.50 in experiment [3], 4.47 in experiment [1] and 4.45 in experiment [2].
Turning to `Cc1ccccc1-n1c(=O)[nH]c2c(=O)oc3ccc(-c4ccncc4)cc3c21`, the pIC50 in experiment [3], in experiment [1] and in experiment [2] was < 4.40 each time.
Consider `CS(=O)(=O)c1ccc(-c2ccc3oc(=O)c4[nH]c(=O)n(-c5ccc(CC#N)cc5)c4c3c2)cc1`, for which the pIC50 in experiment [1] was 4.53; in experiment [2], 4.40.
Consider `COc1ccc(-n2c(=O)[nH]c3c(=O)oc4ccc(-c5cccnc5)cc4c32)cc1`, for which the negative logarithm of the IC50 (pIC50) in experiment [3], in experiment [1] and in experiment [2] was < 4.40 each time.
On to `Cc1ccccc1-c1ccc2oc(=O)c3[nH]c(=O)n(-c4ccc(CC#N)cc4)c3c2c1`, for which the pIC50 in experiment [3], in experiment [1] and in experiment [2] was < 4.40 in each case.
`Cc1ccccc1-n1c(=O)[nH]c2c(=O)oc3ccc(-c4cccnc4)cc3c21`: the pIC50 in experiment [3], in experiment [1] and in experiment [2] was < 4.40 each time.
Consider `COc1ccc(-n2c(=O)[nH]c3c(=O)oc4ccc(-c5ccncc5)cc4c32)cc1`, for which the negative-log IC50 (pIC50) in experiment [3], in experiment [1] and in experiment [2] was < 4.40 each time.
On to `O=c1oc2ccc(-c3ccccc3)cc2c2c1[nH]c(=O)n2-c1ccccc1`, for which the pIC50 in experiment [1] and in experiment [2] was < 4.40 throughout.
Take `Cc1ccccc1-n1c(=O)[nH]c2c(=O)oc3ccc(-c4cnc5ccccc5c4)cc3c21`: the pIC50 in experiment [3], in experiment [1] and in experiment [2] was < 4.40 throughout.
